Experimental data: ChEMBL document CHEMBL2029265, “2-(Pyrrolidin-1-yl)ethyl-3,4-dihydroisoquinolin-1(2H)-one derivatives as potent and selective histamine-3 receptor antagonists” (J Med Chem, 2012)
pEC50, pIC50, pKi: −log10 of the molar value. The source made the active and inactive calls. No cut-off for these calls is given here.

How the values were obtained:
[1] = target: Cytochrome P450 1A2 (Homo sapiens, UniProt P05177); test: Inhibition of CYP1A2 in human liver microsomes up to 100 uM; format: ADME, Microsome
Method in brief: (§1)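 Human liver microsomes were incubated with test article at varying concentrations up to 100 μM. Activities measured were CYP1A2, 2A6, 2B6, 2C8, 2C9, 2C19 and 2D6, plus CYP3A4 via midazolam 1′-hydroxylation and via testosterone 6β-hydroxylation.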

[2] = target: Cytochrome P450 2B6 (Homo sapiens, UniProt P20813); test: Inhibition of CYP2B6 in human liver microsomes up to 100 uM; format: ADME, Microsome; method in brief: as §1
[3] = Fraction unbound in rat plasma; format: ADME, cell-free
Method in brief: (§2)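 Free fraction in human and rat plasma was determined by ultrafiltration.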

[4] = Half life in cynomolgus monkey liver microsomes at 1 uM after 30 mins in presence of NADPH and UDPGA; format: ADME, Macaca fascicularis, Microsome
Method in brief: (§3)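 Liver microsomes from rat, dog, monkey and human were incubated with phase I + II cofactors (NADPH + UDPGA). Half-life was measured in minutes.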

[5] = Ratio of Brain AUC (0 to infinity) to plasma AUC (0 to infinity) in rat at 10 mg/kg, po; format: ADME, organism-based; parameters: dose 10 mg/kg, route oral; conditions: read-out: BPR
Method in brief: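 Rats dosed orally at 10 mg/kg; brain and plasma AUC0→∞ measured, ratio taken as brain/plasma. Oral vehicle 2% Tween/0.5% methyl cellulose in water.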

[6] = target: Cytochrome P450 2D6 (Homo sapiens, UniProt P10635); test: Inhibition of CYP2D6 in human liver microsomes up to 100 uM; format: ADME, Microsome; method in brief: as §1
[7] = target: T1, Histamine H3 receptor (Homo sapiens, UniProt Q9Y5N1); test: Inverse agonist activity at human H3 receptor expressed in HEK293T cells assessed as inhibition of {35S]GTPgamma binding; format: cell-based, HEK-293T
T1 sequence (Q9Y5N1 whole entry): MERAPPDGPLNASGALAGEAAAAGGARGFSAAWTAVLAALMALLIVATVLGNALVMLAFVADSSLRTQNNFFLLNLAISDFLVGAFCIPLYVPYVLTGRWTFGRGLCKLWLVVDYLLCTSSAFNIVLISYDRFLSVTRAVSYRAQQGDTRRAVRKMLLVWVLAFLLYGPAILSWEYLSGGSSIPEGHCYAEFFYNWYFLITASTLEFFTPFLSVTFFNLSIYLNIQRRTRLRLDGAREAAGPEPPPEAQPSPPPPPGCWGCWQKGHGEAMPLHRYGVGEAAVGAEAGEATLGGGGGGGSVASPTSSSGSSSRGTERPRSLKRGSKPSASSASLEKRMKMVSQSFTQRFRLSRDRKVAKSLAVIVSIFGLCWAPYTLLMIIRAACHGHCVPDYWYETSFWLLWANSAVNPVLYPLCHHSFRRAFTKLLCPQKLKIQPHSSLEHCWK
Method in brief: (§4)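 Basal [35S]GTPγS binding was measured in membranes from HEK cells expressing human H3 receptor, across a range of concentrations. EC50 and maximal inhibition relative to basal binding were derived.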

[8] = Apparent permeability from apical to basolateral side of human Caco2 cells; format: ADME, cell-based; conditions: Caco-2
Method in brief: (§5)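 Permeability was measured across Caco-2 epithelial monolayers in both the apical→basolateral and basolateral→apical directions. Apparent permeability is reported in 10−6 cm/s, and a directional ratio (B→A over A→B) was derived.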

[9] = Half life in Sprague-Dawley rat liver microsomes at 1 uM after 30 mins in presence of NADPH and UDPGA; format: ADME, Microsome; method in brief: as §3
[10] = target: Sodium-dependent serotonin transporter (Homo sapiens, UniProt P31645); test: Binding affinity to 5-HT transporter
Sodium-dependent serotonin transporter, sequence (P31645 whole entry): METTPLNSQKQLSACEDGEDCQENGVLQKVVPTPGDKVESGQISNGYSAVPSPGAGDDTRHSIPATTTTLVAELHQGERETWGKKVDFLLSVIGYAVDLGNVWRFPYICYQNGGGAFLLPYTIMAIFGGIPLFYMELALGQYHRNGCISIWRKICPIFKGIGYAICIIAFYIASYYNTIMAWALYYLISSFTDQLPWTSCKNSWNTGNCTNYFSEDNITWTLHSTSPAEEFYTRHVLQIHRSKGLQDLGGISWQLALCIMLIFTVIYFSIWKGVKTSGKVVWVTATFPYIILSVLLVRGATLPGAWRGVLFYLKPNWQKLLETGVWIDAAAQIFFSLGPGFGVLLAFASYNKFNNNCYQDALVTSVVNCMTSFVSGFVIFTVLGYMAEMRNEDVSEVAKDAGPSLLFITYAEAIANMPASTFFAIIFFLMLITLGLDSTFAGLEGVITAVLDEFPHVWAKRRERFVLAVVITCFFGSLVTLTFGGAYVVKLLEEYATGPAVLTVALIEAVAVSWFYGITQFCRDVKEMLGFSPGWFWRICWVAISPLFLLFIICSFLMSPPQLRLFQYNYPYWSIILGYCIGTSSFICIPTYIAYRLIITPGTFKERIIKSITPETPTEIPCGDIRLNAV

[11] = target: T2, Cytochrome P450 3A4 (Homo sapiens, UniProt P08684); test: Inhibition of CYP3A4-mediated testosterone-6beta-hydroxylation activity in human liver microsomes at 100 uM; format: ADME, Microsome; method in brief: as §1
T2 sequence (P08684 whole entry): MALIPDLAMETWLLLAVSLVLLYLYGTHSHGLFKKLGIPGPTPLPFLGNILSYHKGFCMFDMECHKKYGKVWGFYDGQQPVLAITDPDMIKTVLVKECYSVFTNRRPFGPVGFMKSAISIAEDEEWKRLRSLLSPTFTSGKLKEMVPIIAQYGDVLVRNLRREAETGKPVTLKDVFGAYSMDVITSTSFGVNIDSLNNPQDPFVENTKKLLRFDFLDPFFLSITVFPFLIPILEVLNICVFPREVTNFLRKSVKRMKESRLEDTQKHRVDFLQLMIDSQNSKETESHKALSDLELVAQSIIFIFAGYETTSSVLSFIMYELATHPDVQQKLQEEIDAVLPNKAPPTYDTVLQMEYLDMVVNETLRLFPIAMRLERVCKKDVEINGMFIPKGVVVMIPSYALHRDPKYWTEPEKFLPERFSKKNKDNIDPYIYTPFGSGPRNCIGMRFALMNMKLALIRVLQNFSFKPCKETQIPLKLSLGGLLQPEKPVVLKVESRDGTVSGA

[12] = test system: Liver microsomes; test: Metabolic stability in human liver microsomes assessed as GSH adduct formation at 1 uM after 30 mins in presence of NADPH and UDPGA; format: ADME, Microsome; conditions: 0.5 h
Method in brief: (§6)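 Incubations used liver microsomes with NADPH + UDPGA. Glutathione adduct formation was monitored.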

[13] = target: T2, Cytochrome P450 3A4; test: Inhibition of CYP3A4 in human liver microsomes up to 100 uM; format: ADME, Microsome; method in brief: as §1
[14] = target: 5-hydroxytryptamine receptor 6 (Homo sapiens, UniProt P50406); test: Binding affinity to 5-HT6 receptor
5-hydroxytryptamine receptor 6, sequence (P50406 whole entry): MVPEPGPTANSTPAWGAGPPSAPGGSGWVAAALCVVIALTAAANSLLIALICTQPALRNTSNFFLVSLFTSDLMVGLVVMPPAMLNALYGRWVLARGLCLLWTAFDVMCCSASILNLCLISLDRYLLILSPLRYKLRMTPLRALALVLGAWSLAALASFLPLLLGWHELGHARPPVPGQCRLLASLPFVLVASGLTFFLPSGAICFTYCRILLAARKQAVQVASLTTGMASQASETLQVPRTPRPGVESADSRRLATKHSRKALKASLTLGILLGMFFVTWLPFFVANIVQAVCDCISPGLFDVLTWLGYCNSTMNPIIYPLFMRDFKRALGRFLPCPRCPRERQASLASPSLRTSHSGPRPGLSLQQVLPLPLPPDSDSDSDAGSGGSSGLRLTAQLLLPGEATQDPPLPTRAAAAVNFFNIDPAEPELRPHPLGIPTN

[15] = Half life in human liver microsomes at 1 uM after 30 mins in presence of NADPH and UDPGA; format: ADME, Microsome; method in brief: as §3
[16] = target: Histamine H1 receptor (Homo sapiens, UniProt P35367); test: Binding affinity to H1 receptor
Histamine H1 receptor, sequence (P35367 whole entry): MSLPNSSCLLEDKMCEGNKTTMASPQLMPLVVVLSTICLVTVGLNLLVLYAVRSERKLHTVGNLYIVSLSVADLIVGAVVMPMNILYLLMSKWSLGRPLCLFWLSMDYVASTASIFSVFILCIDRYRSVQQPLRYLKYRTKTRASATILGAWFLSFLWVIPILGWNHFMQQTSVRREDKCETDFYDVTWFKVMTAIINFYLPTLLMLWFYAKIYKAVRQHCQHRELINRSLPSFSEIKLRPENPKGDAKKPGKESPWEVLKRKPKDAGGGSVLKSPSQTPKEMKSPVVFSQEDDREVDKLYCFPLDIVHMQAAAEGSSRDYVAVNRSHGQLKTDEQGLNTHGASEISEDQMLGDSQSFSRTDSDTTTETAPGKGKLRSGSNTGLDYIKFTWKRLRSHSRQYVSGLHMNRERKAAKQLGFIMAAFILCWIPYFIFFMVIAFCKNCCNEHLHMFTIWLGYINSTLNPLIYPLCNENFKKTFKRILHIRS

[17] = target: Cytochrome P450 2C19 (Homo sapiens, UniProt P33261); test: Inhibition of CYP2C19 in human liver microsomes up to 100 uM; format: ADME, Microsome; method in brief: as §1
[18] = target: T2, Cytochrome P450 3A4; test: Inhibition of CYP3A4-mediated midazolam-1'-hydroxylation activity in human liver microsomes at 100 uM; format: ADME, Microsome; method in brief: as §1
[19] = target: Sodium-dependent dopamine transporter (Homo sapiens, UniProt Q01959); test: Binding affinity to DAT
Sodium-dependent dopamine transporter, sequence (Q01959 whole entry): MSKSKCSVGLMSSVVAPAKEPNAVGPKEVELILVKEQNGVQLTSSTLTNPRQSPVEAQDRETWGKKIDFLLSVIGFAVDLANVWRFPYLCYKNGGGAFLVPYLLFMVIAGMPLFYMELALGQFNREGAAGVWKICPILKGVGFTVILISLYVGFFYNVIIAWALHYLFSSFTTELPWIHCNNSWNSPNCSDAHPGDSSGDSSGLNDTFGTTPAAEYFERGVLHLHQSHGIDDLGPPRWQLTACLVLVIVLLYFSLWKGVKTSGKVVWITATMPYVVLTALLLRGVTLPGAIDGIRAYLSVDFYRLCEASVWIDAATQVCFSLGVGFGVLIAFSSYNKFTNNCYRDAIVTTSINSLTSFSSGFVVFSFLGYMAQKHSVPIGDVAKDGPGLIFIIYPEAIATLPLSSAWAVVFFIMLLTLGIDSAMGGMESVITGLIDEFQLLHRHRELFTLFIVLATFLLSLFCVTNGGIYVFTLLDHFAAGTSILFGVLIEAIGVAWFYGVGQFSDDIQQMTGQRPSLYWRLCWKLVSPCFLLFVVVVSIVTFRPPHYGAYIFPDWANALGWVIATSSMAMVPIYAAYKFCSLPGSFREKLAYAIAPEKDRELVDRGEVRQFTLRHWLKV

[20] = test system: Liver; test: Metabolic stability in beagle dog liver microsomes assessed as GSH adduct formation at 1 uM after 30 mins in presence of NADPH and UDPGA; format: ADME, Canis lupus familiaris, Microsome; conditions: 0.5 h; method in brief: as §6
[21] = target: 5-hydroxytryptamine receptor 2B (Homo sapiens, UniProt P41595); test: Binding affinity to 5-HT2B receptor
5-hydroxytryptamine receptor 2B, sequence (P41595 whole entry): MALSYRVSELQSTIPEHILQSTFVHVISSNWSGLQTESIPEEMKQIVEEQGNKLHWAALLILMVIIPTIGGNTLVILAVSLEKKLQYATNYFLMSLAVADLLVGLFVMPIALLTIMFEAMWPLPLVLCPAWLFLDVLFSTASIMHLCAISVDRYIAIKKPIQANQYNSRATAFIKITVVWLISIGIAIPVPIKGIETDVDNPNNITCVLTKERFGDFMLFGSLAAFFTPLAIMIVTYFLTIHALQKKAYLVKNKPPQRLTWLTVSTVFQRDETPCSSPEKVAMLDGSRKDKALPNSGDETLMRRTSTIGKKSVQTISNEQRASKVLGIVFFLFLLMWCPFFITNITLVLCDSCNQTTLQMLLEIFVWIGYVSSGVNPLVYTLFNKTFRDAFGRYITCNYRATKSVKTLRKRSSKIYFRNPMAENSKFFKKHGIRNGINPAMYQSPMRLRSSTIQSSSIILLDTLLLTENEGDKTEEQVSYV

[22] = target: Histamine H2 receptor (Homo sapiens, UniProt P25021); test: Binding affinity to H2 receptor
Histamine H2 receptor, sequence (P25021 whole entry): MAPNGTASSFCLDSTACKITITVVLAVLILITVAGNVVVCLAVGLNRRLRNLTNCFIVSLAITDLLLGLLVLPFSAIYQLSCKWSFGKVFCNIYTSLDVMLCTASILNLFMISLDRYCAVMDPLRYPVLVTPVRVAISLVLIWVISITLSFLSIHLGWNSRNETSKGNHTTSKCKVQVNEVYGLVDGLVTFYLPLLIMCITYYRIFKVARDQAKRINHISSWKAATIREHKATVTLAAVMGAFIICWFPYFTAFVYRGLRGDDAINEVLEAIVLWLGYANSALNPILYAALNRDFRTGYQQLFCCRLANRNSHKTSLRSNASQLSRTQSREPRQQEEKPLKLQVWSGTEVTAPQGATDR

[23] = target: D(2) dopamine receptor (Homo sapiens, UniProt P14416); test: Binding affinity to D2 receptor
D(2) dopamine receptor, sequence (P14416 whole entry): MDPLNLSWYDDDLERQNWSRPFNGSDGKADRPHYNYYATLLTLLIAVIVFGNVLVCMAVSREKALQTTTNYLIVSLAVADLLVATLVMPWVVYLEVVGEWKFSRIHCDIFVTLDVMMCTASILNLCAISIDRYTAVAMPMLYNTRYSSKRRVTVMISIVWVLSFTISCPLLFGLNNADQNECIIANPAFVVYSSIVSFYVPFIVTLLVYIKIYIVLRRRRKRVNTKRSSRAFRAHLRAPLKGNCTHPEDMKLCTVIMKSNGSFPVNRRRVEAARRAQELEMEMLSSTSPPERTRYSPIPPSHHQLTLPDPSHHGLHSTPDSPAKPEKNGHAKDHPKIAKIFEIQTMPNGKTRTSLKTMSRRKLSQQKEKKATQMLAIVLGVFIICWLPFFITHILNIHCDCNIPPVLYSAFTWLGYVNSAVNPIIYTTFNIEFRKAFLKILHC

[24] = target: Albumin (Homo sapiens, UniProt P02768); test: Binding affinity to human serum albumin; format: ADME; conditions: isolated protein
Method in brief: (§7)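 Binding to human serum albumin and to α1-acid glycoprotein was assessed by Biacore analysis.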

[25] = target: Cytochrome P450 2A6 (Homo sapiens, UniProt P11509); test: Inhibition of CYP2A6 in human liver microsomes up to 100 uM; format: ADME, Microsome; method in brief: as §1
[26] = Apparent permeability from basolateral to apical side of human Caco2 cells; format: ADME, cell-based; conditions: Caco-2; method in brief: as §5
[27] = Metabolic stability in cynomolgus monkey liver microsomes assessed as GSH adduct formation at 1 uM after 30 mins in presence of NADPH and UDPGA; format: ADME, Macaca fascicularis, Microsome; conditions: 0.5 h; method in brief: as §6
[28] = Fraction unbound in human plasma; format: ADME, cell-free; method in brief: as §2
[29] = target: T3, Alpha-2A adrenergic receptor (Homo sapiens, UniProt P08913); test: Binding affinity to alpha-2A receptor
T3 sequence (P08913 whole entry): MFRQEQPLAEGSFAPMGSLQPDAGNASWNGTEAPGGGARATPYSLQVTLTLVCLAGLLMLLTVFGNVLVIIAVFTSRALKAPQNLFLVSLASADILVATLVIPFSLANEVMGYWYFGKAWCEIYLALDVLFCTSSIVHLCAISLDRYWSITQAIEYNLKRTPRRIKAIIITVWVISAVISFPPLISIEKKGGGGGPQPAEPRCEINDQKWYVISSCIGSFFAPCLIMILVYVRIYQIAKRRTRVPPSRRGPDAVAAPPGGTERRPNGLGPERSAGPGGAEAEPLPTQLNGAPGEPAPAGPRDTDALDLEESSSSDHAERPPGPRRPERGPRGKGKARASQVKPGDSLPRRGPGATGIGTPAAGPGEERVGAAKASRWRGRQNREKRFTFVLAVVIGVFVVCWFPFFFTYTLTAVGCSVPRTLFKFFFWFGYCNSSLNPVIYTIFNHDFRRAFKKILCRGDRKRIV

[30] = target: T1, Histamine H3 receptor; test: Displacement of [3H]-(R)-alpha-methylhistamine from human H3 receptor expressed in HEK293T cells after 120 mins by scintillation counting; format: cell-based, HEK-293T
[31] = target: Cytochrome P450 2C8 (Homo sapiens, UniProt P10632); test: Inhibition of CYP2C8 in human liver microsomes up to 100 uM; format: ADME, Microsome; method in brief: as §1
[32] = Binding affinity to human alpha1-acid glycoprotein; format: ADME; method in brief: as §7
[33] = target: Cytochrome P450 2C9 (Homo sapiens, UniProt P11712); test: Inhibition of CYP2C9 in human liver microsomes up to 100 uM; format: ADME, Microsome; method in brief: as §1
Cytochrome P450 2C9, sequence (P11712 whole entry): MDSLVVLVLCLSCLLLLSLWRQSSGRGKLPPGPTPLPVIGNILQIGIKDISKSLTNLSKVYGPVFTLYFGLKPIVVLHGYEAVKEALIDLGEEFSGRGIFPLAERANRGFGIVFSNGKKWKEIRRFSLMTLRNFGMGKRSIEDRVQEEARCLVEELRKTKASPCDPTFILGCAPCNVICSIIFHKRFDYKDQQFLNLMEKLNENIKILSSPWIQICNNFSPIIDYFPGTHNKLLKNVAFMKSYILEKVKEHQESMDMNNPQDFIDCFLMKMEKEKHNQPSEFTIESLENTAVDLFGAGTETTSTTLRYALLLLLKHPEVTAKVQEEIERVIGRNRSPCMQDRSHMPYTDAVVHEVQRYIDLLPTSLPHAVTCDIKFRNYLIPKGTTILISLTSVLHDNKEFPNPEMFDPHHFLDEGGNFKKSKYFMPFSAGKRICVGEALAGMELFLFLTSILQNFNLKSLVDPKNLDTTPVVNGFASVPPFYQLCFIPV

[34] = test system: Liver microsomes; test: Metabolic stability in Sprague-Dawley rat liver microsomes assessed as GSH adduct formation at 1 uM after 30 mins in presence of NADPH and UDPGA; format: ADME, Microsome; conditions: 0.5 h; method in brief: as §6
[35] = Half life in beagle dog liver microsomes at 1 uM after 30 mins in presence of NADPH and UDPGA; format: ADME, Canis lupus familiaris, Microsome; method in brief: as §3
[36] = test system: Brain; test: AUC (0 to infinity) in rat brain at 10 mg/kg, po; format: ADME, organism-based; parameters: dose 10 mg/kg, route oral, time infinity; conditions: in vivo
Method in brief: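 Rats were dosed orally at 10 mg/kg. AUC0→∞ was determined in both brain and plasma, and the brain/plasma ratio was calculated from the two AUCs.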

[37] = target: T4, 5-hydroxytryptamine receptor 1A (Homo sapiens, UniProt P08908); test: Binding affinity to 5-HT1A receptor
T4 sequence (P08908 whole entry): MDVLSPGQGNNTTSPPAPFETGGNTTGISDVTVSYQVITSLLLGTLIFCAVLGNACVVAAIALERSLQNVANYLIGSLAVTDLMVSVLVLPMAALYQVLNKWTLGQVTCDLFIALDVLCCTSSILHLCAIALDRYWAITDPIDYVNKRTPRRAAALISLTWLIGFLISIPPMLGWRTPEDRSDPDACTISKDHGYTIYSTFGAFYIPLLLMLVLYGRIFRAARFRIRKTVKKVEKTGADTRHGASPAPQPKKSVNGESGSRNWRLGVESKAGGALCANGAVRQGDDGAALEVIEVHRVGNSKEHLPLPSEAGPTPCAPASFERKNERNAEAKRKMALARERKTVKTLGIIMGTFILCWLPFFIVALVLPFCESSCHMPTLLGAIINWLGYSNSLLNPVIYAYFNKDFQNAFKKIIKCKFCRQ

[38] = test system: Plasma; test: AUC (0 to infinity) in rat plasma at 10 mg/kg, po; format: ADME, organism-based; parameters: time infinity, dose 10 mg/kg, route oral; conditions: in vivo
[39] = target: T1, Histamine H3 receptor; test: Inverse agonist activity at human H3 receptor expressed in HEK293T cells assessed as inhibition of {35S]GTPgamma binding relative to basal level; format: cell-based; conditions: HEK-293T, concentration not given here; method in brief: as §4
[40] = test system: Rattus norvegicus; test: Inhibition of (R)-alpha-methylhistamine-induced water consumption in rat dispogenia model at 3 to 10 mg/kg, ip administered 30 mins prior (R)-alpha-methylhistamine challenge measured over 1 hr; format: functional, organism-based
Method in brief: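 Rat dipsogenia model: test article was given ip at 3 or 10 mg/kg 30 min before the H3 agonist (R)-α-methylhistamine. Water consumed during the 1 h after agonist dosing was recorded and compared with vehicle and agonist-alone groups (p < 0.05).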

[41] = target: Voltage-gated inwardly rectifying potassium channel KCNH2 (Homo sapiens, UniProt Q12809); test: Inhibition of human ERG by IonWorks assay

CN(C)C(=O)c1ccc(-c2ccc3c(c2)CCN(CCN2CCCC2)C3=O)cc1 [listing 1 of 2 here]
inhibition (INH) [1]: Not Active | inhibition (INH) [2]: Not Active | fraction unbound [3]: 0.5 | half-life at 1 µM [4]: > 60 min | Kp [5]: 0.27 | inhibition (INH) [6]: Not Active | pEC50 [7]: 7.97 | Papp A→B [8]: 12.1 ×10⁻⁶ cm/s | half-life at 1 µM [9]: 26 min | pKi [10]: < 5.52 | inhibition (INH) [11]: Not Active | Stability [12]: Stable | inhibition (INH) [13]: Not Active | pKi [14]: < 5.00 | half-life at 1 µM [15]: 69 min | pKi [16]: < 5.00 | inhibition (INH) [17]: Not Active | inhibition (INH) [18]: Not Active | pKi [19]: < 5.00 | Stability [20]: Stable | pKi [21]: < 5.00 | pKi [22]: < 4.26 | pKi [23]: < 5.00 | Activity [24]: Toxic | inhibition (INH) [25]: Not Active | Papp B→A [26]: 31.1 ×10⁻⁶ cm/s | Stability [27]: Stable | fraction unbound [28]: 0.59 | pKi [29]: < 5.52 | pKi [30]: 9.05 | inhibition (INH) [31]: Not Active | Activity [32]: Toxic | inhibition (INH) [33]: Not Active | Stability [34]: Stable | half-life at 1 µM [35]: 47 min | AUC [36]: 642 ng·h/g | pKi [37]: 5.06 | AUC [38]: 2369 ng·h/g

CN(C)C(=O)c1ccc(-c2ccc3c(c2)CCN(CCN2CCCC2)C3=O)cc1 [listing 2 of 2 here]
Activity ([7]; HEK-293T): Dose-dependent effect | inhibition [39]: 65% | inhibition [40]: Active

CCNC(=O)c1ccc(-c2ccc3c(c2)CCN(CCN2CCC[C@H]2C)C3=O)cc1
pKi [10]: 6.52 | pKi [14]: < 5.00 | pKi [16]: 5.14 | pKi [19]: < 5.00 | pKi [21]: < 5.00 | pKi [22]: < 5.00 | pKi [23]: < 5.00 | pIC50 [41]: 5.13 | pKi [29]: < 5.52 | pKi [30]: 9.00 | pKi [37]: 5.00
